Measured values of several laboratories.
Protocols differ between the studies behind these lines.
Target: Mitogen-activated protein kinase kinase kinase kinase 5 (MAP4K5, Homo sapiens, UniProt Q9Y4K4)

| SMILES | assay | system | setting | quantity | result |
| --- | --- | --- | --- | --- | --- |
| CC(C)(C)c1nc(-c2cccc(NS(=O)(=O)c3c(F)cccc3F)c2F)c(-c2ccnc(N)n2)s1 | enzyme activity, inhibitor, radiometric | – | 1 µM | remaining activity | 90% |
| O=C(Nc1cnn(-c2csc(C(=O)NC3COC3)c2)c1)Nc1ccccc1Cl | enzyme activity, inhibitor | – | 5 µM | remaining activity | 99.1% |
| COc1cc2ncnc(Nc3ccc(Oc4ccccc4)cc3C)c2cc1OC | enzyme activity, inhibitor | – | 1 µM | inhibition | 38% |
| COc1ccc(COc2ccc(Cc3cnc(N)nc3N)cc2OC)cc1 | cell-free assay | – | 0.5 µM | remaining signal | 97.4% |
| CN1CC(Oc2cnc(C#N)cc2-c2ccn3nc(NC(=O)C4CC4)cc3c2)C1 | enzyme activity, inhibitor | – | 1 µM | inhibition | 4% |
| COc1ccnn2ncc(-c3ccnc(N(C)C)n3)c12 | binding | – | 1 µM | remaining binding | 100% |
| FC(F)(F)Oc1cccc(-c2cnc3ccc(-c4ccncc4)nn23)c1 | enzyme activity, inhibitor, radiometric | – | 5 µM | activity vs control | 74% |
| Cc1cc(C)c(-n2ccn3nc(-c4cccnc4)cc23)cc1NC(=O)c1cc(C#N)cc(S(F)(F)(F)(F)F)c1 | cell-free assay, competition with immobilised ligand | – | 0.1 µM | remaining binding | 83.4% |
| Clc1ccc(Nc2nnc(Cc3ccncc3)c3ccccc23)cc1 | cell-free assay | – | 0.5 µM | remaining signal | 101% |
| Cc1cc(NC(=O)c2cccc(S(F)(F)(F)(F)F)c2)cc(-n2ccn3nc(-c4cccnc4)cc23)c1 | cell-free assay, competition with immobilised ligand | – | 1 µM | remaining binding | 100% |
| CNC(=O)c1cc2c(Oc3ccc(NC(=O)C4(C(=O)Nc5ccc(F)cc5)CC4)cc3)ccnc2cc1OC | enzyme activity, inhibitor, radiometric | – | 1 µM | inhibition | 89% |
| CNC(=O)Nc1ccc2c(c1)CC[C@@]21OC(=O)N(CC(=O)N(Cc2ccc(F)cc2)[C@@H](C)C(F)(F)F)C1=O | cell-free assay, competition with immobilised ligand | – | 1 µM | remaining binding | 88% |
| CCN1CCN(Cc2ccc(NC(=O)c3ccc(C)c(Oc4ccnc5[nH]ccc45)c3)cc2C(F)(F)F)CC1 | target engagement in cells, inhibitor, chemoproteomics | A-375 | 0.5 µM | inhibition | -0.264% |
| COCCOc1nc(-c2ccc(Cl)nc2)nc2c1CN(C(=O)c1ncn3ccccc13)CC2 | cell-free assay, competition with immobilised ligand | – | 0.1 µM | remaining binding | 91% |
| COc1cc(Cl)c(C(=O)N[C@@H](CN[C@H]2CC[C@@H](N)CC2)Cc2ccc(C#N)cc2)cc1-c1ccc(CN[C@H](C)c2ccc(C)cc2)o1 | enzyme activity, inhibitor | – | 1 µM | remaining activity | 113% |
| Cc1nc(N2CC[C@@H](O)C2)ncc1-c1cc(C(F)(F)F)cc2[nH]ncc12 | binding, competition with immobilised ligand | – | 1 µM | remaining binding | 75% |
| O=C1NC(=O)c2cc(Nc3ccc(F)cc3)c(Nc3ccc(F)cc3)cc21 | cell-free assay | – | 0.5 µM | remaining signal | 89.5% |
| C[C@@H]1CN(c2cc(-c3n[nH]c4ccc(OC5(C)CC5)cc34)ncn2)C[C@H](C)O1 | cell-free assay, competition with immobilised ligand | – | 0.1 µM | remaining binding | 100% |
| Cc1ccc(C(=O)NCc2ccsc2)cc1C#Cc1cn(C(C)C)c2ncnc(N)c12 | enzyme activity, inhibitor | – | 1 µM | activity vs control | 7% |
